Compound activity from PubChem.
A selection: hits, their analogues and other compounds. The true share with any hit is near 5.6%.
GRIN3A LBD mod: modulators (binders) of human NR3A ligand-binding domain; Tm shift relative to glycine control, % at 25 µM; NR3A LBD differential scanning fluorimetry, Tm shift; 0% = protein alone, 100% = glycine-bound protein; 2.5% of 340,000 active;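 active = melting temperature shift of at least 10% of the positive control shift, at one fixed dose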
aDG glyco act: increases alpha dystroglycan glycosylation; Pro5-aDG cells, alpha-DG glycosylation AlphaScreen (IIH6); 0% Pro5, 100% B10-LARGE cell signal; activation, % at 10 µM; 0.22% of 360,000 active; AID 624168;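 active = activation of at least 8% versus controls, or a plate z-score of at least 8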;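 also: Pro5 are CHO cells carrying HIG-tagged alpha-DG that lacks glycosylation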
UPR CHOP act: activators of apoptotic arm of unfolded protein response (CHOP). CHO-CHOP luciferase reporter, UPR activation, luminescence; percent of tunicamycin response over DMSO baseline. activation, % at 10 µM. 0.34% of 330,000 active. AID 449763;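 active = at 10 µM dose, activation of 40% or more, normalized to positive control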;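 also: 100% = tunicamycin at 10 µg/mL and 0% = DMSO alone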
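assay system = CHO CHOP reporter cells | amount = 500 CHO-CHOP cells per well | buffer or medium = F12 with 10% FBS | incubation = 16-18 h cell attachment, then 6 h compound exposure, 37 °C | detection = luminescence read with Steady-Glo | read-out = percent activation relative to tunicamycin control | controls = tunicamycin high control, DMSO low control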
XBP1 UPR activ: adaptive UPR (XBP1) activation; 0.33% of 330,000 active; activation, % at 20 µM; CHO-XBP1 luciferase reporter, IRE1-XBP1 UPR activation, luminescence; percent of tunicamycin response, DMSO as zero;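 active = versus positive control, 20 µM dose yields 30% or more activation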;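 also: 100% = tunicamycin at 10 µg/mL and 0% = DMSO only wells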
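Material: CHO cell line with stable XBP1 luciferase reporter; schedule: 16-18 h cell attachment at 37 °C, then 6 h compound exposure; signal: glow luminescence from Steady-Glo reagent; medium: serum-containing F12 medium, 10% FBS; benchmarks: tunicamycin 10 µg/mL and vehicle-only wells; read-out: percent activation relative to tunicamycin reference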
CHOP inh: blocks CHOP induction under ER stress; CHO-K1 CHOP-promoter luciferase, tunicamycin-induced, 15-18 h; inhibition, % at 10 µM; 3.8% of 220,000 active; AID 2732;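 active = compounds that reduced the stress-induced luciferase reporter signal by more than about 70% of percent inhibition, limit read from the data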;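 also: 0% = tunicamycin plus vehicle and 100% = wells without tunicamycin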
MPTP block: permeability transition pore inhibition; 1.4% of 360,000 active; isolated mouse mitochondria, Ca2+ swelling absorbance, 30 min; inhibition, % at 10 µM;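 active = inhibition of 50% or more, scaled per plate between neutral and stimulator controls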;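 also: 0% = DMSO wells given calcium and 100% = 1 mM EGTA wells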
CHOP UPR conf: apoptotic UPR (CHOP) activation, confirmed; AID 463112; shares compounds with UPR CHOP act; activation, % at 10 µM; CHO-CHOP cells, CHOP-luciferase reporter luminescence; percent of tunicamycin response, DMSO as zero; 64% of 1,000 active; in the data active = activation above about 33%;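 also: 0% = DMSO wells and 100% = tunicamycin 10 µg/mL wells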
UPR XBP1 confirm: adaptive UPR (XBP1) activation, confirmed | 63% of 1,000 active | activation, % at 20 µM | shares compounds with XBP1 UPR activ | CHO-XBP1 IRE1-XBP1 luciferase reporter, luminescence | AID 485299;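 active = reporter signal at least 30% of the positive control's activation in two or more of four replicate wells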;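 also: plate controls were DMSO negative control for no effect and tunicamycin 10 µg/mL positive control for full effect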
Starred values were filed as active, the others as inactive.

Screening COc1ccc(CNC(=O)CSc2nnc3c(n2)[nH]c2ccc(F)cc23)cc1 returned GRIN3A LBD mod 1, aDG glyco act 0, UPR CHOP act 0, XBP1 UPR activ -3 and MPTP block 0.
Screening O=C(O)c1ccc(N2C(=O)/C(=C/c3ccc(-c4ccc([N+](=O)[O-])cc4)o3)C=C2c2ccccc2)cc1 returned GRIN3A LBD mod 7, aDG glyco act -1, UPR CHOP act 44*, XBP1 UPR activ 57*, CHOP inh 12, MPTP block 28, CHOP UPR conf 20 and UPR XBP1 confirm 80*.
Screening CN(CC(=O)Nc1ccc(F)c(F)c1F)C(=O)CCCSc1nc2ccccc2[nH]1 returned GRIN3A LBD mod 0, aDG glyco act 0, UPR CHOP act 0, XBP1 UPR activ -2 and MPTP block 2.
For CCOc1ncccc1C(=O)Nc1ccc2nc(C)sc2c1 the results were GRIN3A LBD mod -1, aDG glyco act 0, UPR CHOP act 5, XBP1 UPR activ 9 and MPTP block -2.
COc1ccc(S(=O)(=O)N2CCCCC2)cc1NC(=O)C1CC(=O)N(Cc2ccccc2)C1 (stereo not given) was read as GRIN3A LBD mod -1, aDG glyco act 0, UPR CHOP act 0, XBP1 UPR activ -2 and MPTP block 0.
For Cc1ccc(C2CC2C(=O)NNC(=S)Nc2cccc(C)c2)cc1 (stereo not given) the results were GRIN3A LBD mod -9, aDG glyco act 0, UPR CHOP act 0, XBP1 UPR activ 1, CHOP inh 14 and MPTP block 9.
`Cc1cc(C)n(C(C)CNC(=O)c2ccc3c(c2)OCO3)n1` (stereo not given) gave GRIN3A LBD mod 0, aDG glyco act 0, UPR CHOP act -2, XBP1 UPR activ -3 and MPTP block 0.
`CCOC(=O)c1ccc(N(CCC2CO2)S(=O)(=O)c2ccc(C)cc2)cc1` (stereo not given) gave GRIN3A LBD mod -1, aDG glyco act 0 and MPTP block 1.
Screening Oc1ccc(CN2CCC(Cc3ccccc3)CC2)c2cccnc12 returned GRIN3A LBD mod -4, UPR CHOP act 385*, XBP1 UPR activ 39*, CHOP inh 65, CHOP UPR conf 254* and UPR XBP1 confirm 31*.
CC(=O)c1c(C)[nH]c(C(=O)OCC(=O)N(CC(C)C)C2CCS(=O)(=O)C2)c1C (stereo not given) was read as GRIN3A LBD mod 5, aDG glyco act 0, UPR CHOP act 1, XBP1 UPR activ -1 and MPTP block -1.
`O=C(NCCc1ccc(O)c(O)c1)C1COc2ccccc2O1` (stereo not given) gave GRIN3A LBD mod 3, aDG glyco act 0, UPR CHOP act 64*, XBP1 UPR activ 50*, MPTP block 1, CHOP UPR conf 9 and UPR XBP1 confirm 46*.
Screening COC(=O)c1ccc(COc2ccccc2/C=C(\C#N)C(=O)Nc2c(C)cccc2C)cc1 returned GRIN3A LBD mod 1, aDG glyco act 0, UPR CHOP act 128*, XBP1 UPR activ 65*, CHOP inh -76, MPTP block -4, CHOP UPR conf 85* and UPR XBP1 confirm 65*.
For CN(C(=O)c1cc(COc2ccc(F)c(F)c2)on1)C1CCOC1 (stereo not given) the results were GRIN3A LBD mod 2, aDG glyco act 0, UPR CHOP act 3, XBP1 UPR activ -5 and MPTP block -1.
`Cc1ccc(/C=C/C(=O)c2ccc([N+](=O)[O-])o2)cc1` gave GRIN3A LBD mod -6, UPR CHOP act 189*, XBP1 UPR activ -4 and CHOP UPR conf 135*.
Screening Cn1c(C2CCCCC2)nc2cc(N)ccc21 returned GRIN3A LBD mod 1, aDG glyco act 0, UPR CHOP act 0, XBP1 UPR activ -7 and MPTP block 0.
For CCn1c(-c2ccccc2)c(C(=O)CCl)c2ccccc21 the results were GRIN3A LBD mod 0, aDG glyco act -1, UPR CHOP act 77*, XBP1 UPR activ 7, CHOP inh 105*, MPTP block 2 and CHOP UPR conf 110*.
COCCNC(=S)N/N=C(\C)c1ccccc1O was read as GRIN3A LBD mod 6, aDG glyco act 0, CHOP inh -118 and MPTP block 0.
`Cn1c2ccccc2c2cc(/C=N/NC(=O)c3cc(O)ccc3O)ccc21` gave GRIN3A LBD mod 26*, aDG glyco act -1, UPR CHOP act 169*, XBP1 UPR activ 33*, MPTP block 3, CHOP UPR conf 84* and UPR XBP1 confirm 87*.
For Cc1ccc(-c2cc3c(N=O)c4ccccc4c-3n[nH]2)cc1 the results were GRIN3A LBD mod -1, aDG glyco act 0, UPR CHOP act -9, XBP1 UPR activ -6, CHOP inh 65 and MPTP block 6.
COc1ccc(NC(=O)CCC(=O)c2ccc(-c3ccccc3)cc2)cc1 was read as GRIN3A LBD mod 0, aDG glyco act 0, UPR CHOP act 0, XBP1 UPR activ 3, CHOP inh -6 and MPTP block -3.
`CN1CCN(NC(=O)c2ccc(Cl)c(S(=O)(=O)Nc3ccc(Cl)cc3)c2)CC1` gave GRIN3A LBD mod 0, aDG glyco act 0, UPR CHOP act -2, XBP1 UPR activ -3, CHOP inh 8 and MPTP block 1.
`CCCCC(CC)CN=C(N)NC(N)=NCCCCCCN=C(N)NC(N)=NCC(CC)CCCC` (stereo not given) gave GRIN3A LBD mod 3, aDG glyco act 0, UPR CHOP act 54*, XBP1 UPR activ 1, MPTP block -2 and CHOP UPR conf 38*.
`Cc1ccc(C(=O)C(C(=O)/C=C/c2ccccc2)=C2SCCCS2)cc1` gave GRIN3A LBD mod 2, aDG glyco act -1, UPR CHOP act 75*, XBP1 UPR activ 30*, CHOP inh -79, MPTP block -2, CHOP UPR conf 96* and UPR XBP1 confirm 39*.
COc1ccc(/C=C/c2nc3cc(-c4ccccc4)ccc3o2)cc1O was read as GRIN3A LBD mod 17*, aDG glyco act 0, UPR CHOP act 45*, XBP1 UPR activ 39*, CHOP inh 43, MPTP block 0, CHOP UPR conf 50* and UPR XBP1 confirm 29*.
